This is an account of results in paper PMC10373183 (ACS Omega, 2023).

What is called GI50 is the concentration giving 50% growth inhibition.

The structures appear in SMILES notation. “Also recorded” adds a separate entry of the source.

Data set [1] can be described thus: LDH release cytotoxicity assay. The format is cell-based. To be noted: human, U937 cells. Put shortly:
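U937 cells plated and exposed to test compound at several concentrations for 4 h at 37 °C, with Triton X-100 as positive cytotoxicity control. Plates spun 1000 RPM for 5 min. Supernatants mixed with LDH detection reagent for 10 min in the dark at room temperature, then read at OD 490 nm. LC50 fitted from percent activity.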

The test system of a further data set is U937 cells. Briefly: CellTiter-Glo Luminescent cell viability assay. In kind it is cell-based, human. To be noted: for inhibition at 25 µM / inhibition at 50 µM / inhibition at 100 µM / inhibition at 200 µM / GI50: Homo sapiens; for inhibition at 25 µM / inhibition at 50 µM / inhibition at 100 µM / inhibition at 200 µM: U-937, 72 h, read-out: percent inhibition at various concentrations of compounds (CellTiter-Glo, antiproliferative); for GI50: U-937, read-out: antiproliferative (U937) GI50; for antiproliferative activity (in words): U937 cells, CellTiter-Glo, four concentrations. Put shortly: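 U937 cells incubated 72 h with test compound at four concentrations; CellTiter-Glo reagent added at equal volume, shaken 2 min to lyse, then held 10 min at room temperature before luminescence read. Viability = RLU test × 100/RLU control, converted to percent inhibition. GI50 fitted from percent inhibition. Mitomycin C positive control; DMSO diluent as negative control.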

Consider `Cc1nn(C)c(C)c1S(=O)(=O)NCCC1=CCCCC1` [MR-S1-2, N-(2-(Cyclohex-1-en-1-yl)ethyl)-1,3,5-trimethyl-1H-pyrazole-4-sulfonamide], for which, in data set [1], the inhibition at 4 h, 12.5 µM is -1.3%; the inhibition at 4 h, 25 µM is -3.6%; the inhibition at 4 h, 50 µM is -3.1%; the inhibition at 4 h, 100 µM is -5.3%. Further, in the data set on U937 cells, the inhibition at 25 µM is 24.8%, the inhibition at 50 µM is 29.3%, the inhibition at 100 µM amounted to 42.2% and the inhibition at 200 µM came to 58%. The GI50 in the data set on U937 cells is more than 200 µM.
`Cc1nn(C)c(C)c1S(=O)(=O)NCCc1ccc(Cl)cc1` [MR-S1-6, N-(4-Chlorophenethyl)-1,3,5-trimethyl-1H-pyrazole-4-sulfonamide]: in data set [1], the inhibition at 4 h, 12.5 µM was determined as 3.3%; the inhibition at 4 h, 25 µM is -1.3%; the inhibition at 4 h, 50 µM is -2%; the inhibition at 4 h, 100 µM is -1.6%. Moreover, in the data set on U937 cells, the inhibition at 25 µM was determined as 40.5%, the inhibition at 50 µM turned out to be 17.9%, the inhibition at 100 µM turned out to be 28.4% and the inhibition at 200 µM is 44.2%. In addition, the GI50 in the data set on U937 cells is more than 200 µM.
With `Cc1nn(C)c(C)c1S(=O)(=O)NCCc1c[nH]c2ccccc12` [MR-S1-17, N-(2-(1H-Indol-3-yl)ethyl)-1,3,5-trimethyl-1H-pyrazole-4-sulfonamide], in data set [1], the inhibition at 4 h, 12.5 µM was -0.9%; the inhibition at 4 h, 25 µM is -2%; the inhibition at 4 h, 50 µM is -2%; the inhibition at 4 h, 100 µM was -1.6%. Also, in the data set on U937 cells, the inhibition at 25 µM was 18.6%, the inhibition at 50 µM is 12.9%, the inhibition at 100 µM worked out at 32.2% and the inhibition at 200 µM is 12.9%. For the same compound, in the data set with U937 cells, the GI50 was more than 200 µM and the “antiproliferative activity (in words)” value was “impotent; also recorded: less anti-proliferative activity”.
As for `Cc1n[nH]c(C)c1S(=O)(=O)NCCc1c[nH]c2ccccc12` [MR-S1-16, N-(2-(1H-Indol-3-yl)ethyl)-3,5-dimethyl-1H-pyrazole-4-sulfonamide], in data set [1], the inhibition at 4 h, 12.5 µM amounted to 3.8%; the inhibition at 4 h, 25 µM was -0.9%; the inhibition at 4 h, 50 µM was -1.6%; the inhibition at 4 h, 100 µM is -1.8%. Further, in the data set on U937 cells, the inhibition at 25 µM was 14.5%, the inhibition at 50 µM was determined as 24.1%, the inhibition at 100 µM came to 22.5% and the inhibition at 200 µM came out at 55.9%. Also, the GI50 in the data set with U937 cells was more than 200 µM.
Regarding `Cc1nn(C)c(C)c1S(=O)(=O)N1CCC(c2nc3ccccc3[nH]2)CC1` [MR-S1-18, 2-(1-((1,3,5-Trimethyl-1H-pyrazol-4-yl)sulfonyl)piperidin-4-yl)-1H-benzo[d]imidazole], in data set [1], the inhibition at 4 h, 12.5 µM was found to be 0.2%; the inhibition at 4 h, 25 µM was -1.8%; the inhibition at 4 h, 50 µM worked out at 0.2%; the inhibition at 4 h, 100 µM was -0.4%. Further, in the data set with U937 cells, the inhibition at 25 µM worked out at 11.7%, the inhibition at 50 µM worked out at 36.4%, the inhibition at 100 µM was 43.9% and the inhibition at 200 µM was found to be 83.4%. Also, in the data set with U937 cells, the GI50 was 92.6 µM and the “antiproliferative activity (in words)” value is on record as “good antiproliferative activity”.
For the compound `Cc1nn(C)c(C)c1S(=O)(=O)N[C@H](C)c1cccc2ccccc12` [MR-S1-15, (R)-1,3,5-Trimethyl-N-(1-(naphthalen-1-yl)ethyl)-1H-pyrazole-4-sulfonamide], in data set [1], the inhibition at 4 h, 12.5 µM turned out to be 0%; the inhibition at 4 h, 25 µM is -1.3%; the inhibition at 4 h, 50 µM is -1.8%; the inhibition at 4 h, 100 µM is -2.7%. Further, in the data set on U937 cells, the inhibition at 25 µM worked out at 19.5%, the inhibition at 50 µM amounted to 65.1%, the inhibition at 100 µM is 88.5% and the inhibition at 200 µM came to 101%. Besides, in the data set with U937 cells, the GI50 was found to be 3 µM and the “antiproliferative activity (in words)” value is recorded as “good antiproliferative activity; also recorded: most potent”.
